Measured values from ChEMBL document CHEMBL1828601, “Small molecule peptidomimetic inhibitors of importin α/β mediated nuclear transport” (Bioorg Med Chem, 2010).
The source made the active and inactive calls. The rule behind the calls is not given here.

Columns and labels:
FGM [1] = experiment: Inhibition of importin alpha/beta-mediated nuclear transportation of Alexa555-GST-M9 in human FGM cell nucleus at 500 uM after 30 mins by fluorescence microscopy; format: cell-based
Method in brief: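 Transportin-dependent import measured the same way in permeabilized FGM cells, with 0.5 μM Alexa555-GST-M9 cargo in place of BSA-NLS. Conditions: 3 mg/ml HeLa cytosol, ATP-regenerating system, 0.2 mM GTP, 1% DMSO, 30 min at 30°C. Positive control was 1 mg/ml WGA. Nuclear cargo fluorescence quantified per nucleus by automated imaging.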

FGM [2] = experiment: Inhibition of importin alpha/beta-mediated nuclear transportation of Alexa555-BSA-NLS in human FGM cell nucleus at 500 uM after 30 mins by fluorescence microscopy; format: cell-based

| Structure (SMILES) | inhibition (FGM [1]) | inhibition (FGM [2]) |
| --- | --- | --- |
| CSCC[C@H](N)C(=O)Nc1ccc(C(=O)N[C@@H](CCc2ccccc2)C(=O)O)cc1OCc1ccc(Cl)cc1 | Active | Active |
| N[C@@H](Cc1ccccc1)C(=O)N1C[C@@H](C(=O)NCCc2c[nH]cn2)[C@H](C(=O)NCCc2c[nH]c3ccccc23)C1 | Active | Active |
| CC[C@H](C)[C@H](N)C(=O)N1C[C@@H](C(=O)NCCc2c[nH]cn2)[C@H](C(=O)NCCc2c[nH]c3ccccc23)C1 | Active | Active |
| CC[C@H](C)[C@H](NC(=O)c1ccc(NC(=O)[C@@H](N)Cc2ccc(O)cc2)c(OCc2c[nH]cn2)c1)C(=O)O | inactive | inactive |
| COc1ccc(C[C@H](N)C(=O)Nc2ccc(C(=O)N[C@@H](CCc3ccccc3)C(=O)O)cc2OCc2ccc(Cl)cc2)cc1 | inactive | inactive |
| N[C@@H](CC(=O)O)C(=O)Nc1ccc(C(=O)N[C@@H](CCc2ccccc2)C(=O)O)cc1OCc1ccc(Cl)cc1 | Active | Active |
| N[C@@H](Cc1c[nH]cn1)C(=O)Nc1ccc(C(=O)N[C@@H](CCc2ccccc2)C(=O)O)cc1OCc1ccc(Cl)cc1 | inactive | inactive |
| N[C@@H](CCc1ccc(Cl)cc1)C(=O)N1C[C@@H](C(=O)NCCc2c[nH]cn2)[C@H](C(=O)NCCc2c[nH]c3ccccc23)C1 | inactive | inactive |
| CC[C@@H](C)[C@H](N)C(=O)Nc1ccc(C(=O)N[C@@H](CCc2ccccc2)C(=O)O)cc1OCc1ccc(Cl)cc1 | Active | Active |
| CC[C@@H](C)[C@H](N)C(=O)Nc1ccc(C(=O)N[C@H](C(=O)O)[C@@H](C)CC)cc1OCc1c[nH]cn1 | inactive | inactive |
| CC[C@@H](C)[C@H](NC(=O)c1ccc(NC(=O)[C@@H](N)CCCCN)c(OCc2c[nH]cn2)c1)C(=O)O | inactive | inactive |
| NCCCCNC(=O)[C@@H]1CN(C(=O)[C@@H](N)CCc2ccc(O)cc2)C[C@H]1C(=O)NCCc1ccc2ccccc2c1 | inactive | inactive |
| NCCCCNC(=O)[C@@H]1CN(C(=O)[C@@H](N)CCc2ccccc2)C[C@H]1C(=O)NCCc1ccc2ccccc2c1 | inactive | inactive |
| CSCC[C@H](N)C(=O)N1C[C@@H](C(=O)NCCc2c[nH]cn2)[C@H](C(=O)NCCc2c[nH]c3ccccc23)C1 | inactive | inactive |
| N[C@@H](CC(=O)O)C(=O)N1C[C@@H](C(=O)NCCc2c[nH]cn2)[C@H](C(=O)NCCc2c[nH]c3ccccc23)C1 | inactive | inactive |
| CSCC[C@H](N)C(=O)N1C[C@@H](C(=O)NCCCCN)[C@H](C(=O)NCCc2ccc3ccccc3c2)C1 | inactive | inactive |
| CC[C@@H](C)[C@H](NC(=O)c1ccc(NC(=O)[C@@H](N)[C@@H](C)O)c(OCc2c[nH]cn2)c1)C(=O)O | inactive | inactive |
| NCCCC[C@H](N)C(=O)Nc1ccc(C(=O)N[C@@H](CCc2ccccc2)C(=O)O)cc1OCc1ccc(Cl)cc1 | inactive | inactive |
| CC(C)C[C@H](N)C(=O)N1C[C@@H](C(=O)NCCc2c[nH]cn2)[C@H](C(=O)NCCc2c[nH]c3ccccc23)C1 | inactive | inactive |
| CC[C@H](C)[C@H](NC(=O)c1ccc(NC(=O)[C@@H](N)Cc2ccccc2)c(OCc2c[nH]cn2)c1)C(=O)O | inactive | inactive |
| NCCCC[C@H](N)C(=O)N1C[C@@H](C(=O)NCCc2c[nH]cn2)[C@H](C(=O)NCCc2c[nH]c3ccccc23)C1 | inactive | inactive |
| N[C@@H](Cc1c[nH]c2ccccc12)C(=O)N1C[C@@H](C(=O)NCCc2c[nH]cn2)[C@H](C(=O)NCCc2c[nH]c3ccccc23)C1 | Active | Active |
| N[C@@H](Cc1ccc(Cl)cc1)C(=O)Nc1ccc(C(=O)N[C@@H](CCc2ccccc2)C(=O)O)cc1OCc1ccc(Cl)cc1 | inactive | inactive |
| NCCCCNC(=O)[C@@H]1CN(C(=O)[C@@H](N)Cc2ccc(O)cc2)C[C@H]1C(=O)NCCc1ccc2ccccc2c1 | inactive | inactive |
| N[C@@H](Cc1ccc(O)cc1)C(=O)N1C[C@@H](C(=O)NCCc2c[nH]cn2)[C@H](C(=O)NCCc2c[nH]c3ccccc23)C1 | Active | Active |
| N[C@@H](Cc1ccc2ccccc2c1)C(=O)Nc1ccc(C(=O)N[C@@H](CCc2ccccc2)C(=O)O)cc1OCc1ccc(Cl)cc1 | inactive | inactive |
| C[C@@H](O)[C@H](N)C(=O)N1C[C@@H](C(=O)NCCCCN)[C@H](C(=O)NCCc2ccc3ccccc3c2)C1 | inactive | inactive |
| CC[C@H](N)C(=O)Nc1ccc(C(=O)N[C@H](C(=O)O)[C@@H](C)CC)cc1OCc1c[nH]cn1 | inactive | inactive |

| Structure (SMILES) | inhibition (FGM [1]) | inhibition (FGM [2]) |
| --- | --- | --- |
| CC[C@H](C)[C@H](NC(=O)c1ccc(NC(=O)[C@@H](N)Cc2c[nH]c3ccccc23)c(OCc2c[nH]cn2)c1)C(=O)O | inactive | inactive |
| CC[C@H](C)[C@H](NC(=O)c1ccc(NC(=O)[C@@H](N)Cc2ccc3ccccc3c2)c(OCc2c[nH]cn2)c1)C(=O)O | Active | Active |
| NCCCCNC(=O)[C@@H]1CN(C(=O)[C@@H](N)Cc2ccc3ccccc3c2)C[C@H]1C(=O)NCCc1ccc2ccccc2c1 | inactive | inactive |
| COc1ccc(C[C@H](N)C(=O)N2C[C@@H](C(=O)NCCc3c[nH]cn3)[C@H](C(=O)NCCc3c[nH]c4ccccc34)C2)cc1 | Active | Active |
| NC(=O)C[C@H](N)C(=O)N1C[C@@H](C(=O)NCCc2c[nH]cn2)[C@H](C(=O)NCCc2c[nH]c3ccccc23)C1 | inactive | inactive |
| CC(C)C[C@H](N)C(=O)Nc1ccc(C(=O)N[C@@H](CCc2ccccc2)C(=O)O)cc1OCc1ccc(Cl)cc1 | Active | Active |
| CC[C@@H](C)[C@H](NC(=O)c1ccc(NC(=O)[C@@H](N)CC(=O)O)c(OCc2c[nH]cn2)c1)C(=O)O | inactive | inactive |
| NCCCCNC(=O)[C@@H]1CN(C(=O)[C@@H](N)Cc2c[nH]c3ccccc23)C[C@H]1C(=O)NCCc1ccc2ccccc2c1 | Active | Active |
| CC[C@H](C)[C@H](NC(=O)c1ccc(NC(=O)[C@@H](N)Cc2ccc(OC)cc2)c(OCc2c[nH]cn2)c1)C(=O)O | inactive | inactive |
| N[C@@H](Cc1c[nH]c2ccccc12)C(=O)Nc1ccc(C(=O)N[C@@H](CCc2ccccc2)C(=O)O)cc1OCc1ccc(Cl)cc1 | Active | Active |
| CC[C@H](C)[C@H](N)C(=O)N1C[C@@H](C(=O)NCCCCN)[C@H](C(=O)NCCc2ccc3ccccc3c2)C1 | inactive | inactive |
| N[C@@H](CCc1ccc(O)cc1)C(=O)N1C[C@@H](C(=O)NCCc2c[nH]cn2)[C@H](C(=O)NCCc2c[nH]c3ccccc23)C1 | inactive | inactive |
| CC(C)[C@H](N)C(=O)N1C[C@@H](C(=O)NCCCCN)[C@H](C(=O)NCCc2ccc3ccccc3c2)C1 | inactive | inactive |
| CC[C@@H](C)[C@H](NC(=O)c1ccc(NC(=O)[C@@H](N)Cc2c[nH]cn2)c(OCc2c[nH]cn2)c1)C(=O)O | Active | Active |
| N[C@@H](Cc1ccc(Cl)cc1)C(=O)N1C[C@@H](C(=O)NCCc2c[nH]cn2)[C@H](C(=O)NCCc2c[nH]c3ccccc23)C1 | Active | Active |
| NCC(=O)Nc1ccc(C(=O)N[C@@H](CCc2ccccc2)C(=O)O)cc1OCc1ccc(Cl)cc1 | inactive | inactive |
| CC(C)COc1cc(C(=O)N[C@@H](Cc2ccc3ccccc3c2)C(=O)O)ccc1NC(=O)[C@@H](N)Cc1ccc(O)cc1 | – | Active |
| N[C@@H](CCc1ccccc1)C(=O)N1C[C@@H](C(=O)NCCc2c[nH]c3ccccc23)[C@H](C(=O)NCCc2c[nH]c3ccccc23)C1 | – | inactive |
| CC(C)COc1cc(C(=O)N[C@@H](Cc2ccc3ccccc3c2)C(=O)O)ccc1NC(=O)[C@@H](N)Cc1c[nH]c2ccccc12 | – | inactive |
| CSCC[C@H](N)C(=O)Nc1ccc(C(=O)N[C@@H](CCc2ccccc2)C(=O)O)cc1OCc1ccccc1 | – | Active |
| NCCCC[C@H](N)C(=O)N1C[C@@H](C(=O)NCCc2c[nH]c3ccccc23)[C@H](C(=O)NCCc2c[nH]c3ccccc23)C1 | – | Active |
| CC(C)C[C@H](N)C(=O)N1C[C@@H](C(=O)NCCc2c[nH]c3ccccc23)[C@H](C(=O)NCCc2c[nH]c3ccccc23)C1 | – | inactive |
| CC[C@H](N)C(=O)Nc1ccc(C(=O)N[C@@H](CCc2ccccc2)C(=O)O)cc1OCc1ccccc1 | – | Active |
| CSCC[C@H](N)C(=O)Nc1ccc(C(=O)N[C@@H](Cc2ccc3ccccc3c2)C(=O)O)cc1OCC(C)C | – | inactive |
| CC(C)COc1cc(C(=O)N[C@@H](Cc2ccc3ccccc3c2)C(=O)O)ccc1NC(=O)[C@@H](N)CCCCN | – | inactive |
| C[C@@H](O)[C@H](N)C(=O)Nc1ccc(C(=O)N[C@@H](CCc2ccccc2)C(=O)O)cc1OCc1ccccc1 | – | Active |
| C[C@H](N)C(=O)Nc1ccc(C(=O)N[C@@H](CCc2ccccc2)C(=O)O)cc1OCc1ccccc1 | – | inactive |
